Drawing on ChEMBL document CHEMBL1146365, “Synthesis and biological evaluation of new N-(2-hydroxy-4(or 5)-nitro/aminophenyl)benzamides and phenylacetamides as antimicrobial agents” (2007), this text covers MIC for ten compounds.

For experiment [1], the system named is Klebsiella pneumoniae. In words: Antibacterial activity against Klebsiella pneumoniae isolate assessed after 24 hrs by serial dilution method. It counts as functional. The method in brief: (§1)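 Strains were subcultured twice on MHA at 37 °C overnight. Inoculum was diluted from McFarland 0.5 to 10^5 cfu/ml, giving 10^4 cfu/ml in wells. Solvent, medium and organism-only controls were included. Incubated 37 °C, humid chamber, 24 h, in triplicate. MIC = lowest concentration with no macroscopic growth.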

Experiment [2] concerns Pseudomonas aeruginosa. As to the kind of experiment: Antibacterial activity against Pseudomonas aeruginosa isolate assessed after 24 hrs by serial dilution method. It counts as functional. The method in brief: as §1
Experiment [3] deals with Escherichia coli. As to the kind of experiment: Antibacterial activity against Escherichia coli isolate assessed after 24 hrs by serial dilution method. It counts as functional. The method in brief: as §1
Experiment [4] concerns Bacillus subtilis. In words: Antibacterial activity against Bacillus subtilis ATCC 6633 assessed after 24 hrs by serial dilution method. It counts as functional. The following applies: ATCC 6633, 24 h. In outline:
as §1

Experiment [5] deals with Staphylococcus aureus. As to the kind of experiment: Antibacterial activity against Staphylococcus aureus ATCC 25923 assessed after 24 hrs by serial dilution method. The following applies: ATCC 25923, 24 h. It counts as functional. The method in brief: as §1
Experiment [6] deals with Candida albicans. In words: Antifungal activity against Candida albicans ATCC 10231 assessed after 48 hrs by serial dilution method. It counts as functional. The following applies: ATCC 10231, 48 h. The method in brief:
(§2)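 Broth microdilution per CLSI M27-A in RPMI-1640 with L-glutamine, MOPS-buffered pH 7, with 2-fold compound dilutions. Yeasts were subcultured twice on SDA at 35 °C for 24–48 h. Inoculum was diluted from McFarland 0.5 to 10^4 cfu/ml, giving 10^3 cfu/ml in wells. Incubated 35 °C, humid chamber, 48 h, in triplicate. MIC = lowest concentration with no macroscopic growth.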

Experiment [7] has as its system Candida albicans. In words: Antifungal activity against Candida albicans isolate assessed after 48 hrs by serial dilution method. It counts as functional. In outline:
as §2

Experiment [8] relates to Escherichia coli. In words: Antibacterial activity against Escherichia coli ATCC assessed after 24 hrs by serial dilution method.
In experiment [9] the test system is Klebsiella pneumoniae. In words: Antibacterial activity against Klebsiella pneumoniae RSHM 574 assessed after 24 hrs by serial dilution method.
The subject of experiment [10] is Bacillus subtilis. In words: Antibacterial activity against drug-resistant Bacillus subtilis assessed after 24 hrs by serial dilution method.
Experiment [11] has as its system Pseudomonas aeruginosa. In words: Antibacterial activity against Pseudomonas aeruginosa ATCC […] assessed after 24 hrs by serial dilution method.
For experiment [12], the system named is Staphylococcus aureus. In words: Antibacterial activity against drug-resistant Staphylococcus aureus assessed after 24 hrs by serial dilution method.

Values after ≈ are worked out from the molar mass of the structure shown. Some results are limits rather than exact numbers.

As to `CC(C)(C)c1ccc(C(=O)Nc2ccc([N+](=O)[O-])cc2O)cc1`, the MIC in experiment [1] amounted to 250 µg/mL (≈ 795 µM); in experiment [2] it was 250 µg/mL (≈ 795 µM); in experiment [3], 250 µg/mL (≈ 795 µM); in experiment [4] it was 7.8 µg/mL (≈ 24.8 µM); in [5] it was 7.8 µg/mL (≈ 24.8 µM); in [6] it was 250 µg/mL (≈ 795 µM). Besides, the MIC in [7] is 125 µg/mL (≈ 398 µM); in [8] it was 125 µg/mL (≈ 398 µM); in [9] it was 125 µg/mL (≈ 398 µM); in [10], 15.6 µg/mL (≈ 49.6 µM); in [11], 125 µg/mL (≈ 398 µM); in experiment [12], 1.95 µg/mL (≈ 6.2 µM).

With `Cc1ccc(CC(=O)Nc2cc(N)ccc2O)cc1`, the MIC in experiment [1] turned out to be 250 µg/mL (≈ 975 µM); in [2] it was 250 µg/mL (≈ 975 µM); in [3] it was 250 µg/mL (≈ 975 µM); in [4], 15.6 µg/mL (≈ 60.9 µM); in [5], 31.2 µg/mL (≈ 122 µM); in experiment [6], 125 µg/mL (≈ 488 µM). Also, the MIC in [7] is 125 µg/mL (≈ 488 µM).

With `O=C(Cc1ccc(Cl)cc1)Nc1ccc([N+](=O)[O-])cc1O`, the MIC worked out at 125 µg/mL (≈ 408 µM) in experiment [1]; 250 µg/mL (≈ 815 µM) in experiment [2]; 125 µg/mL (≈ 408 µM) in [3]; 250 µg/mL (≈ 815 µM) in [4]; 125 µg/mL (≈ 408 µM) in experiment [5]; 125 µg/mL (≈ 408 µM) in [6]. For the same compound, the MIC in [7] worked out at 125 µg/mL (≈ 408 µM); in experiment [8] it was 125 µg/mL (≈ 408 µM); in [9] it was 125 µg/mL (≈ 408 µM); in experiment [10] it was 31.2 µg/mL (≈ 102 µM); in experiment [11], 125 µg/mL (≈ 408 µM); in experiment [12], 125 µg/mL (≈ 408 µM).

For the compound `Nc1ccc(NC(=O)c2ccc(F)cc2)c(O)c1`, the MIC came to 250 µg/mL (≈ 1020 µM) in experiment [1]; 250 µg/mL (≈ 1020 µM) in experiment [2]; 250 µg/mL (≈ 1020 µM) in experiment [3]; 125 µg/mL (≈ 508 µM) in experiment [4]; 62.5 µg/mL (≈ 254 µM) in experiment [5]; 125 µg/mL (≈ 508 µM) in [6]. Also, the MIC in [7] was 125 µg/mL (≈ 508 µM); in experiment [8], 250 µg/mL (≈ 1020 µM); in experiment [9] it was 125 µg/mL (≈ 508 µM); in experiment [10], 125 µg/mL (≈ 508 µM); in [11] it was 125 µg/mL (≈ 508 µM); in [12], 15.6 µg/mL (≈ 63.4 µM).

On to `O=C(Cc1ccc(F)cc1)Nc1cc([N+](=O)[O-])ccc1O`, for which the MIC in experiment [1] stood at 125 µg/mL (≈ 431 µM); in [2], 250 µg/mL (≈ 861 µM); in experiment [3], 250 µg/mL (≈ 861 µM); in experiment [4] it was 15.6 µg/mL (≈ 53.7 µM); in [5], 31.2 µg/mL (≈ 108 µM); in [6], 250 µg/mL (≈ 861 µM). The MIC in [7] stood at 125 µg/mL (≈ 431 µM); in experiment [8] it was 62.5 µg/mL (≈ 215 µM); in experiment [9], 125 µg/mL (≈ 431 µM); in [10], 31.2 µg/mL (≈ 108 µM); in experiment [11], 250 µg/mL (≈ 861 µM); in experiment [12], 31.2 µg/mL (≈ 108 µM).

Take `Nc1ccc(NC(=O)c2ccc(Br)cc2)c(O)c1`: the MIC in [1] was 250 µg/mL (≈ 814 µM); in experiment [2] it was 250 µg/mL (≈ 814 µM); in experiment [3], 250 µg/mL (≈ 814 µM); in experiment [4], 62.5 µg/mL (≈ 203 µM); in [5] it was 125 µg/mL (≈ 407 µM); in experiment [6] it was 250 µg/mL (≈ 814 µM). In addition, the MIC was 125 µg/mL (≈ 407 µM) in experiment [7]; 125 µg/mL (≈ 407 µM) in experiment [8]; 250 µg/mL (≈ 814 µM) in [9]; 31.2 µg/mL (≈ 102 µM) in [10]; 250 µg/mL (≈ 814 µM) in experiment [11]; 7.8 µg/mL (≈ 25.4 µM) in experiment [12].

With `O=C(Cc1ccc(Br)cc1)Nc1ccc([N+](=O)[O-])cc1O`, the MIC came to 125 µg/mL (≈ 356 µM) in experiment [1]; 250 µg/mL (≈ 712 µM) in experiment [2]; 250 µg/mL (≈ 712 µM) in [3]; 31.2 µg/mL (≈ 89 µM) in experiment [4]; 250 µg/mL (≈ 712 µM) in experiment [5]; 250 µg/mL (≈ 712 µM) in [6]. For the same compound, the MIC came to 250 µg/mL (≈ 712 µM) in [7]; 125 µg/mL (≈ 356 µM) in experiment [8]; 250 µg/mL (≈ 712 µM) in [9]; 125 µg/mL (≈ 356 µM) in experiment [10]; 250 µg/mL (≈ 712 µM) in experiment [11]; 125 µg/mL (≈ 356 µM) in experiment [12].

Consider `Nc1ccc(O)c(NC(=O)Cc2ccc(F)cc2)c1`, for which the MIC in experiment [1] worked out at 250 µg/mL (≈ 961 µM); in experiment [2] it was 250 µg/mL (≈ 961 µM); in [3], 250 µg/mL (≈ 961 µM); in experiment [4], 15.6 µg/mL (≈ 59.9 µM); in experiment [5] it was 62.5 µg/mL (≈ 240 µM); in experiment [6], 250 µg/mL (≈ 961 µM). This compound also came in with an MIC in experiment [7] of 125 µg/mL (≈ 480 µM).

As for `CC1COc2c(N3CCN(C)CC3)c(F)cc3c(=O)c(C(=O)O)cn1c23` (stereo unspecified) [OFLOXACIN], the MIC in experiment [1] is 64 µg/mL (≈ 177 µM); in experiment [3], 32 µg/mL (≈ 88.6 µM); in [4], greater than 4100 µg/mL; in experiment [5], greater than 4100 µg/mL; in experiment [9] it was 64 µg/mL (≈ 177 µM); in experiment [10], 32 µg/mL (≈ 88.6 µM). In addition, the MIC in experiment [11] was 8 µg/mL (≈ 22.1 µM); in experiment [12], greater than 4100 µg/mL.

Regarding `OC(Cn1cncn1)(Cn1cncn1)c1ccc(F)cc1F` [FLUCONAZOLE], the MIC came out at 4 µg/mL (≈ 13.1 µM) in experiment [6] and 512 µg/mL (≈ 1670 µM) in experiment [7].

In general, MIC refers to the smallest concentration in the dilution series that meets the test's criterion for growth inhibition.
